# Reference: publication PMC8861878 (The Journal of pharmacy and pharmacology, 2020)
# Several values for one entry are separate records, joined by “and”; a condition that tells them apart may be missing. Identical values can stand only once.
# What was measured:
# [1] = Mono-oxidation of isobavachin by MLM, enzyme kinetics; type: in vitro ADME, mice
# [2] = Glucuronidation of isobavachin by pooled HLM, enzyme kinetics; type: in vitro ADME, human
# [3] = Glucuronidation of isobavachin by MLM, enzyme kinetics; type: in vitro ADME, mice
# UGT1A1 = target: T1, UGT1A1 (Homo sapiens, UniProt P22309); experiment: Glucuronidation of isobavachin by recombinant UGT1A1, enzyme kinetics; type: in vitro ADME; conditions: formation of G1, substrate inhibition model
# T1 sequence (P22309 26-533): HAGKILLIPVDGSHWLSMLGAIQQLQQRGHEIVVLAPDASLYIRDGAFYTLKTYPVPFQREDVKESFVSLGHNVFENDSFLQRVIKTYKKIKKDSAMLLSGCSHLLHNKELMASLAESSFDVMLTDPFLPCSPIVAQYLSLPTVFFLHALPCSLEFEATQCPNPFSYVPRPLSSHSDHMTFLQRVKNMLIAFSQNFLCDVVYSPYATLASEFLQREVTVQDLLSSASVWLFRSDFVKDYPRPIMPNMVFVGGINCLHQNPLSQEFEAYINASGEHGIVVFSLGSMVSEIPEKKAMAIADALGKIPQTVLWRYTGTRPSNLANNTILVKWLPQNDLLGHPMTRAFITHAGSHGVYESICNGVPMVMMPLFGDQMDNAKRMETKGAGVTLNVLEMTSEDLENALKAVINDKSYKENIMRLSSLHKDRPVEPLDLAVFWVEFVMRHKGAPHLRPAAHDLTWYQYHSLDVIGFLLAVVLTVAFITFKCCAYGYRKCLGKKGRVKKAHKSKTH
# UGT1A8 = target: T2, UGT1A8 (Homo sapiens, UniProt Q9HAW9); experiment: Glucuronidation of isobavachin by recombinant UGT1A8, enzyme kinetics; type: in vitro ADME; conditions: formation of G1, substrate inhibition model
# T2 sequence (Q9HAW9 26-530): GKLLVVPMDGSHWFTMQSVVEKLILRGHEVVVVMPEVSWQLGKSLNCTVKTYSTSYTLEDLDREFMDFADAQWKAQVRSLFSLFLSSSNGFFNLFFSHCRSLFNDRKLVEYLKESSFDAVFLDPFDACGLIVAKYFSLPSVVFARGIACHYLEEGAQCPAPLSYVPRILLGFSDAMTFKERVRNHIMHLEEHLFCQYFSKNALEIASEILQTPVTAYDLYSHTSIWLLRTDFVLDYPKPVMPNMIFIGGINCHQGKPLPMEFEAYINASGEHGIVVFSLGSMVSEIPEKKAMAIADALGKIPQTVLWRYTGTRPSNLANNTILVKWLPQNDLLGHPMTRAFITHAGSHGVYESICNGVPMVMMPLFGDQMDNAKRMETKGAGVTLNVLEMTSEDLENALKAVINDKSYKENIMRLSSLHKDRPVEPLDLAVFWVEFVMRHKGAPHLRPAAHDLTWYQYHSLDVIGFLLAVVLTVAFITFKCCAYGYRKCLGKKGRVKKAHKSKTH
# UGT2B4 = target: T3, UGT2B4 (Homo sapiens, UniProt P06133); experiment: Glucuronidation of isobavachin by recombinant UGT2B4, enzyme kinetics; type: in vitro ADME; conditions: formation of G1; Michaelis–Menten model
# T3 sequence (P06133 24-528): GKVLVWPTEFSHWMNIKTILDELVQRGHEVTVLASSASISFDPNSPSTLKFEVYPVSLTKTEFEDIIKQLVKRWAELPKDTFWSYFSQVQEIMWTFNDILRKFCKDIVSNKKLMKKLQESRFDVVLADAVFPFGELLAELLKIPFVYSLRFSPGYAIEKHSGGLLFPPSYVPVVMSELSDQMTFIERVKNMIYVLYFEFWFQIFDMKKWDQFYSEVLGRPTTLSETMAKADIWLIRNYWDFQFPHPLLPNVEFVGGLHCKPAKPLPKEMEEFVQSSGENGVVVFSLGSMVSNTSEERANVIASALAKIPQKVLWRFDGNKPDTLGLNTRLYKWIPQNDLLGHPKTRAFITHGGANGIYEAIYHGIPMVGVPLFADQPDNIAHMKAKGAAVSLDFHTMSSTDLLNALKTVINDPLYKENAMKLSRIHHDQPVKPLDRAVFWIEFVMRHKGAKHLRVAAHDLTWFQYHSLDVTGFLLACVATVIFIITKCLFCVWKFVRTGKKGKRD
# CYP2C19 = CYP2C19 (Homo sapiens, UniProt P33261); experiment: Inhibition of CYP2C19; type: in vitro ADME
# CYP2C19, sequence (P33261 whole entry): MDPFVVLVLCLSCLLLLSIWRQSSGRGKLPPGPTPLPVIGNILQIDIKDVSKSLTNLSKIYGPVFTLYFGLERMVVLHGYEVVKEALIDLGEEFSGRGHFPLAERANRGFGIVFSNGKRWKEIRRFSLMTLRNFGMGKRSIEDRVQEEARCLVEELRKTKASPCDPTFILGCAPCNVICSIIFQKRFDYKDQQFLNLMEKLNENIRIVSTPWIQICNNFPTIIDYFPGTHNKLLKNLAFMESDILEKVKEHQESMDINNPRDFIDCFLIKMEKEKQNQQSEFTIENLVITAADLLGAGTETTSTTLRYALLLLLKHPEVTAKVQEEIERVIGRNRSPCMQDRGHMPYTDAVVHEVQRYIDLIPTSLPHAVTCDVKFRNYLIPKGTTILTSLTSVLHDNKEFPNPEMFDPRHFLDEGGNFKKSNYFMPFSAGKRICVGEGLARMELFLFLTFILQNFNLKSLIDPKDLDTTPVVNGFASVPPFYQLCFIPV
# CYP3A4 = CYP3A4 (Homo sapiens, UniProt P08684); experiment: Inhibition of CYP3A4; type: in vitro ADME; conditions: isobavachin 1, 10, 100 μM; substrate nifedipine (40 μM)
# CYP3A4, sequence (P08684 whole entry): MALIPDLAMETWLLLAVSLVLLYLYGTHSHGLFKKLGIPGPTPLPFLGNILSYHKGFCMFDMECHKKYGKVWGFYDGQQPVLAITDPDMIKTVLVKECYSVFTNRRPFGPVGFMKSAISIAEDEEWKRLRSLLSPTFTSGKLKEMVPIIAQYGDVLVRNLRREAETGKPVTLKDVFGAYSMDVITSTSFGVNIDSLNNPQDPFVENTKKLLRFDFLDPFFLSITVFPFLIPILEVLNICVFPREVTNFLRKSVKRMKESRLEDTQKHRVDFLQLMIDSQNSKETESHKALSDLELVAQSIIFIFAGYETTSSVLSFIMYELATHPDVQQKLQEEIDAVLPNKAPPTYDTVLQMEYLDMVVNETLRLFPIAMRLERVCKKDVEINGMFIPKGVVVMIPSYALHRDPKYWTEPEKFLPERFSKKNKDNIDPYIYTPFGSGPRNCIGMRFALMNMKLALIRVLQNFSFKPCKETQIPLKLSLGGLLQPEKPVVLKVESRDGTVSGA
# How it was run: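 Recombinant human CYPs (CYP1A2 and 3A4 at 0.05 mg/ml; CYP2C8 and 2E1 at 0.1 mg/ml) with probe substrate in Tris-HCl 50 mM pH 7.4, MgCl2 5 mM and NADPH 1 mM at 37 °C for 60 min. Run without (control) or with test compound at 1, 10 or 100 μM. Acetonitrile stop; metabolite by UHPLC-TQD-MS; activity versus control, triplicate.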
# expressed CYP enzymes = experiment: Reaction phenotyping with expressed CYP enzymes; type: in vitro ADME, human; conditions: isobavachin at 10 μM (Figure S4A)
# expressed UGT enzymes = experiment: Reaction phenotyping with expressed UGT enzymes; type: in vitro ADME, human; conditions: isobavachin at 10 μM (Figure S4B)
# [4] = formation of G2, substrate inhibition model
compound,measurement,setting,value
CC(C)=CCc1c(O)ccc2c1O[C@H](c1ccc(O)cc1)CC2=O [isobavachin],CLint (CLmax),"[1]; formation of M1, Michaelis–Menten model",35.46 μl/min per mg and 35.46 ± 5.98 μl/min per mg
same,CLint (CLmax),"[1]; formation of M2, substrate inhibition model",64.32 μl/min per mg and 64.32 ± 17.18 μl/min per mg
same,CLint (CLmax),"[1]; formation of M3, substrate inhibition model",47.43 μl/min per mg and 47.43 ± 7.99 μl/min per mg
same,CLint (CLmax),"[2]; formation of G1, Hill equation (CLmax)",148.79 ± 9.36 μl/min per mg
same,CLint (CLmax),[2]; [4],21.82 ± 4.35 μl/min per mg
same,CLint (CLmax),"[3]; formation of G1, Michaelis–Menten model",144.94 ± 11.20 μl/min per mg
same,CLint (CLmax),[3]; [4],29.60 ± 9.00 μl/min per mg
same,Ki,UGT1A1; substrate inhibition constant,40820 ± 9700 nM
same,Vmax,UGT1A1,7735.0 ± 1186.0 pmol/min per mg
same,Ki,UGT1A8; substrate inhibition constant,17040 ± 3360 nM
same,CLint (CLmax),UGT1A8,46.30 ± 11.05 μl/min per mg
same,Vmax,UGT1A8,1607.00 ± 241.00 pmol/min per mg
same,CLint (CLmax),UGT2B4,30.59 ± 3.28 μl/min per mg
same,Vmax,UGT2B4,81.29 ± 2.05 pmol/min per mg
same,IC50,CYP2C19,270 ± 70 nM
same,residual activities,CYP2C19; 10 μM isobavachin,0 % of the negative control
same,Ki,"CYP2C19; substrate mephenytoin, competitive model (selected, smallest AIC and SC)",1550 nM
same,Ki,"CYP2C19; substrate mephenytoin, mixed-type model (not selected)",1550 ± 530 nM
same,Ki,"CYP2C19; substrate mephenytoin, non-competitive model (not selected)",3340 ± 490 nM
same,Inhibition type,CYP2C19; based on the smallest AIC and SC values,competitive inhibition
same,α,"CYP2C19; substrate mephenytoin, mixed-type model",>>1
same,inhibitory effects,CYP3A4,negligible or weak
same,CYP isozymes participating in oxidation,expressed CYP enzymes,"CYP1A1, 1A2, 1B1, 2C8, 2C9, 2C19 and 2D6 all participated in the oxidation"
same,UGT enzymes involved in glucuronidation,expressed UGT enzymes,"UGT1A1, 1A6, 1A7, 1A8, 1A9 and 2B4 have an important role in glucuronidation reaction"
